A word on the Ki: it is a dissociation constant, usually derived from enzyme kinetics or from competition with a known ligand. A high value points to a looser hold on the target.

The test system of one assay is CB2. Conditions: Fig. 2 and introduction; cited from earlier work.
Assay [1] relates to CB2R. Conditions: CB2R-mediated gastrointestinal assays; cited from earlier work.
In assay [2] the test system is P-ERK 1/2 expression in HL-60 cells selectively expressing CB2R. Conditions: cited from earlier work.
In assay [3] the target is CB2R (Mus musculus, UniProt P47936). Nature of the assay: Radioligand binding, CB2R, [3H]-CP-55,940 competition in mouse spleen homogenate.
A further assay addresses CB1R (Mus musculus, UniProt P47746). Nature of the assay: Radioligand binding, CB1R, [3H]-CP-55,940 competition in mouse brain.
Assay [4] relates to P-ERK 1/2 expression in HL-60 cells selectively expressing CB2R. Description: P-ERK 1/2 expression. In kind it is cell-based, human. A digest of the protocol: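 HL-60 cells grown at 37 °C, 5% CO2, in RPMI 1640 with 10% heat-inactivated FBS, 25 mM HEPES, 2.5 mM pyruvate and gentamicin, and used at 80% confluency. Compounds were given in medium with 1% DMSO for 15 min, with or without 75 nM AM630 added 5 min before. Lysates (HEPES pH 7.9, 4 °C) were western-blotted for P-ERK1/2. Values are % of vehicle, five separate experiments, ±SEM.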

Chain of CB2R (Mus musculus, UniProt P47936) (P47936 whole entry): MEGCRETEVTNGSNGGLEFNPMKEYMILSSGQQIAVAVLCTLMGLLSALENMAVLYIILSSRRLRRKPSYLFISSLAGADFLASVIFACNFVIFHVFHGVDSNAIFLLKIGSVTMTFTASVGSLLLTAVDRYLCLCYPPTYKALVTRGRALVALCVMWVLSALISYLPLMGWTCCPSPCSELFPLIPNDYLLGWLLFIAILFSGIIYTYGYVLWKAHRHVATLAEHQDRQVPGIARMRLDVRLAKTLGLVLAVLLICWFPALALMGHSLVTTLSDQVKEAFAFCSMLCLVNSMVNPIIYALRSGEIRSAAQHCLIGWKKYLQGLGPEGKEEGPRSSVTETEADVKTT
Chain of CB1R (P47746 whole entry): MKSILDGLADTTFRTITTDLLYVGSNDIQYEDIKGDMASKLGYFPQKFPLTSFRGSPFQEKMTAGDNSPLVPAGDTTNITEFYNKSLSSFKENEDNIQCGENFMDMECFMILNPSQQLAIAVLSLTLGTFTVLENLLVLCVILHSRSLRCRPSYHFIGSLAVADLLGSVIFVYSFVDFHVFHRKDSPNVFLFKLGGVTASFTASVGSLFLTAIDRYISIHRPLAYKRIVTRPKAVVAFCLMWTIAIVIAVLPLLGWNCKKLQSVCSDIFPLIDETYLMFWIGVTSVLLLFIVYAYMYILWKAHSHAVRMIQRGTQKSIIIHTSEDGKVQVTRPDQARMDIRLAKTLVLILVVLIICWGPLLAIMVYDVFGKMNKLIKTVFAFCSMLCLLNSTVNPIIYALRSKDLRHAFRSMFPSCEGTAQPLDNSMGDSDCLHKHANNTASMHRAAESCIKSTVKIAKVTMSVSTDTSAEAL

With “5-(4-chloro-3-methylphenyl)-1-(4-methylbenzyl)-N-fenchyl-1H-pyrazole-3-carboxamide [Compound 1]”, in the assay on CB2, the “selectivity ratio KiCB1/KiCB2 of SR144528” value is on record as above 600. Besides, in the assay with CB2R [1], the “in vivo CB2R antagonist activity” value is “remarkable in vivo CB2R antagonist activity”.

For the molecule `Cc1ccc2c(c1)Cc1c(C(=O)NN3CCCCC3)nn(-c3ccc(Cl)cc3Cl)c1-2` [Compound 2, 1-(2,4-dichlorophenyl)-6-methyl-N-(piperidin-1-yl)-1,4-dihydroindeno[1,2-c]pyrazole-3-carboxamide], the “CB2 intrinsic activity in vitro” value in assay [2] is on record as “CB2 agonist activity in vitro”.

Consider `Cc1cc2c(cc1Cl)-c1c(c(C(=O)NC3CC4CCC3(C)C4(C)C)nn1-c1ccc(Cl)cc1Cl)C2` (stereo not drawn) [Compound 6, N-Bornyl-7-chloro-1-(2,4-dichlorophenyl)-6-methyl-1,4-dihydroindeno[1,2-c]pyrazole-3-carboxamide], for which the Ki is 474 ± 25 nM at CB2R [3] and 2670 ± 167 nM on CB1R.

For `Cc1cc2c(cc1Cl)-c1c(c(C(=O)NC3CC(C)CCC3C(C)C)nn1-c1ccc(Cl)cc1Cl)C2` (stereo not drawn) [Compound 9, N-Menthyl-7-chloro-1-(2,4-Dichlorophenyl)-6-methyl-1,4-dihydroindeno[1,2-c]pyrazole-3-carboxamide], the figures for the Ki on CB2R [3] and at CB1R were 3100 ± 283 nM and 1250 ± 359 nM, respectively.

Take `Cc1cc2c(cc1Cl)-c1c(c(C(=O)NC34CC5CC(CC(C5)C3)C4)nn1-c1ccc(Cl)cc1Cl)C2` [Compound 10, N-Adamant-1-yl-7-chloro-1-(2,4-dichlorophenyl)-6-methyl-1,4-dihydroindeno[1,2-c]pyrazole-3-carboxamide]: the values for the Ki on CB2R [3] and at CB1R were 425 ± 95 nM and 1300 ± 347 nM, respectively.

Turning to `Cc1cc2c(cc1Cl)-c1c(c(C(=O)NC3C4CC5CC(C4)CC3C5)nn1-c1ccc(Cl)cc1Cl)C2` (stereo not drawn) [Compound 11, N-Adamant-2-yl-7-chloro-1-(2,4-dichlorophenyl)-6-methyl-1,4-dihydroindeno[1,2-c]pyrazole-3-carboxamide], the Ki came out at 275 ± 25 nM at CB2R [3] and 4620 ± 857 nM on CB1R.

For the molecule `Cc1cc2c(cc1Cl)-c1c(c(C(=O)N[C@H]3CC[C@H](C)CC3)nn1-c1ccc(Cl)cc1Cl)C2` [Compound 14, Trans-N-(4-Methylcyclohexyl)-7-chloro-1-(2,4-dichlorophenyl)-6-meth-yl-1,4-dihydroindeno[1,2-c]pyrazole-3-carboxamide], the inhibition constant Ki was 325 ± 53 nM at CB2R [3] and above 5000 nM at CB1R.

Consider `Cc1cc2c(cc1Cl)-c1c(c(C(=O)NC3CCCCCC3)nn1-c1ccc(Cl)cc1Cl)C2` [Compound 16, N-Cycloheptyl-7-chloro-1-(2,4-dichlorophenyl)-6-methyl-1,4-dihydroindeno[1,2-c]pyrazole-3-carboxamide], for which the Ki at CB2R [3] turned out to be 1520 ± 1240 nM; on CB1R, 3750 ± 1250 nM.

On to `Cc1cc2c(cc1Cl)-c1c(c(C(=O)Nc3cccc4ccccc34)nn1-c1ccc(Cl)cc1Cl)C2` [Compound 18, N-(Naphthalen-1-yl)-7-chloro-1-(2,4-dichlorophenyl)-6-methyl-1,4-dihydroindeno[1,2-c]pyrazole-3-carboxamide], for which the Ki on CB2R [3] was 1130 ± 125 nM; at CB1R, above 5000 nM.

Regarding `Cc1cc2c(cc1Cl)-c1c(c(C(=O)NC(C)c3cccc4ccccc34)nn1-c1ccc(Cl)cc1Cl)C2` (stereo not drawn) [Compound 19, N-(1-(1-Naphthyl)ethyl)-7-chloro-1-(2,4-dichlorophenyl)-6-methyl-1,4-dihydroindeno[1,2-c]pyrazole-3-carboxamide], the Ki at CB2R [3] was 2400 ± 400 nM; on CB1R it was above 5000 nM.

With `Cc1cc2c(cc1Cl)Cc1c(C(=O)NC34CC5CC(CC(C5)C3)C4)nn(-c3ccc(Cl)cc3Cl)c1-2` [Compound 24, N-Adamant-1-yl-6-chloro-1-(2,4-dichlorophenyl)-7-methyl-1,4-dihydroindeno[1,2-c]pyrazole-3-carboxamide], the Ki was determined as 1350 ± 813 nM at CB2R [3] and 4750 ± 20 nM on CB1R.

Take `Cc1c(C(=O)c2cccc3ccccc23)c2cccc3c2n1[C@H](CN1CCOCC1)CO3` [WIN 55,212-2]: in assay [4] (75 nM (dose of maximum effect), 15 min exposure), the “P-ERK 1/2 expression, percentage of increment versus vehicle” value is on record as “+83.2 ± 18.9%”. The “Effect on P-ERK 1/2 expression after 5 min pre-treatment with CB2 antagonist AM630” value in assay [4] (AM630 75 nM, agonist at dose of maximum effect, 15 min) is given as “counteracted”. In assay [4] (western blot, 15 min exposure), the “P-ERK 1/2 expression in treated HL-60 cells versus vehicle” value is “significant increase”.

Values taken from publication PMC3406267 (The Open Medicinal Chemistry Journal, 2012).
